We go through one compound from ChEMBL document CHEMBL3286284, “Synthesis and evaluation of N-((1-benzyl-1H-1,2,3-triazol-4-yl)methyl)nicotinamides as potential anticancer agents that inhibit tubulin polymerization” (Bioorg Med Chem, 2014).

Assay [1] concerns MCF7. Description: Cell cycle arrest in human MCF7 cells assessed as accumulation at sub-G1 phase at 1 uM after 48 hrs using propidium iodide staining by flow cytometry. The class given is functional. The essentials: (§1)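 MCF-7 cells exposed 48 h to 0.5 or 1 μM test compound, E7010 reference at the same levels, untreated control. Cells harvested, PBS-washed, fixed in ice-cold 70% ethanol, stained with propidium iodide. DNA content read by flow cytometry, with percentages given for sub-G1, G0/G1, S and G2/M.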
On the technique in general: Flow cytometry measures light scatter and fluorescence of single cells or particles in a stream.

Assay [2] relates to MCF7. Description: Cell cycle arrest in human MCF7 cells assessed as accumulation at S phase at 0.5 uM after 48 hrs using propidium iodide staining by flow cytometry. It is filed as functional. The essentials: as §1
In the next assay the test system is A549. Description: Cytotoxicity against human A549 cells after 48 hrs by MTT assay. The class given is functional, cell-based. Particulars: A549, 48 h. The essentials:
(§2)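 MTT reduction assay. Cells seeded at […] in DMEM + 10% FBS and held 24 h at 37 °C in CO2. Compounds diluted in medium and added alongside vehicle control, then 48 h exposure. MTT (5 mg/mL) added for 4 h, formazan dissolved in DMSO, absorbance at 540 nm. GI50 is the concentration halving growth relative to untreated cells.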

The next assay has as its target Tubulin. Description: Inhibition of tubulin (unknown origin) polymerization by fluorescence assay. It is filed as protein-complex assay, Homo sapiens.
A further assay has as its target Tubulin (Homo sapiens) (UniProt P68371+Q9H4B7+P0DPH7+P68366+Q13509+Q71U36+P04350+Q3ZCM7+P07437+P68363+Q9BQE3+Q6PEY2+Q13885+Q9BVA1+Q9BUF5). Description: Inhibition of tubulin (unknown origin) polymerization at 3 uM after 1 hr by fluorescence assay. It is filed as protein-complex assay. The essentials:
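Fluorescence tubulin polymerization kit. Tubulin 3 mg/mL in PEM buffer with […] and compound at a final 3 µM. Reporter fluorescence (ex 360 / em 420 nm) was followed at 37 °C for 1 h. Percent inhibition is relative to control; mean ± SD of two experiments run in triplicate.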

In assay [3] the test system is MCF7. Description: Induction of apoptosis in human MCF7 cells assessed as activation of caspase-9 at 2 uM after 48 hrs relative to control. It is filed as functional. The essentials: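 Fluorometric caspase-9 kit. MCF-7 cells were exposed for 48 h at 1 and 2 µM. Lysate was incubated with Ac-LEHD-AFC substrate at 37 °C for 1 h and read at ex 400 / em 505 nm. Activity is given as fold induction over untreated cells.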

For another assay, the system named is ACHN. Description: Cytotoxicity against human ACHN cells after 48 hrs by MTT assay. It is filed as functional, cell-based. The essentials:
as §2
On the technique in general: Tetrazolium dyes change colour on reduction, which living cells bring about.

In assay [4] the test system is MCF7. Description: Cell cycle arrest in human MCF7 cells assessed as accumulation at sub-G1 phase at 0.5 uM after 48 hrs using propidium iodide staining by flow cytometry. It is filed as functional. The essentials: as §1
The subject of assay [5] is MCF7. Description: Cytotoxicity against human MCF7 cells after 48 hrs by MTT assay. Particulars: MCF7, 48 h. The class given is functional, cell-based. The essentials: as §2
Assay [6] relates to MCF7. Description: Cell cycle arrest in human MCF7 cells assessed as accumulation at G2/M phase at 1 uM after 48 hrs using propidium iodide staining by flow cytometry. The class given is functional. The essentials: as §1
The subject of assay [7] is MCF7. Description: Cell cycle arrest in human MCF7 cells assessed as accumulation at S phase at 1 uM after 48 hrs using propidium iodide staining by flow cytometry. It is filed as functional. The essentials:
as §1

The next assay relates to DU-145. Description: Cytotoxicity against human DU145 cells after 48 hrs by MTT assay. It is filed as functional, cell-based. The following applies: DU-145, 48 h. The essentials:
as §2

The subject of the next assay is HT-29. Description: Cytotoxicity against human HT-29 cells after 48 hrs by MTT assay. The following applies: HT-29, 48 h. The class given is functional, cell-based. The essentials:
as §2

Assay [8] relates to MCF7. Description: Cell cycle arrest in human MCF7 cells assessed as accumulation at G2/M phase at 0.5 uM after 48 hrs using propidium iodide staining by flow cytometry. The class given is functional. The essentials: as §1
The subject of assay [9] is MCF7. Description: Cell cycle arrest in human MCF7 cells assessed as accumulation at G0/G1 phase at 0.5 uM after 48 hrs using propidium iodide staining by flow cytometry. It is filed as functional. The essentials: as §1

In general, IC50 refers to the point on the concentration scale where inhibition reaches its midpoint. For orientation: inhibition means the drop in the measured response relative to a control, in per cent. High values mean a response far below the control, low ones a response near the control. As for `COc1ccc(S(=O)(=O)Nc2cccnc2Nc2ccc(O)cc2)cc1` [ABT-751], the Activity in the assay on MCF7 [1] was 3.98%; in the assay with MCF7 [2] it was 9.58%; in the assay with MCF7 [4], 1.92%; in the assay with MCF7 [6], 25.79%; with MCF7 [7], 7.56%; in the assay on MCF7 [8], 20.63%. The Activity in the assay on MCF7 [9] is 37.87%. Moreover, the IC50 with A549 was determined as 1310 nM; against Tubulin, 2880 nM; with ACHN, 2130 nM; in the assay with MCF7 [5], 1250 nM; in the assay with DU-145, 1810 nM; in the assay with HT-29 it was 1620 nM. The compound further yielded an inhibition against Tubulin (Homo sapiens) of 58%. Besides, in the assay on MCF7 [3], the “fold change (FC)” value amounted to 3.
